Laboratory results: ChEMBL document CHEMBL1154934, “Identification of piperazine-bisamide GHSR antagonists for the treatment of obesity” (Bioorg Med Chem Lett, 2010)

Columns and labels:
[1] = molecular target: Kappa-type opioid receptor (Homo sapiens, UniProt P41145); test: Inhibition of kappa opioid receptor
[2] = molecular target: 5-hydroxytryptamine receptor 2A (Homo sapiens, UniProt P28223); test: Inhibition of 5HT2A (receptor)
[3] = molecular target: Sodium-dependent serotonin transporter (Homo sapiens, UniProt P31645); test: Inhibition of SERT
[4] = molecular target: T1, Alpha-2A adrenergic receptor (Homo sapiens, UniProt P08913); test: Inhibition of alpha2A adrenergic receptor
T1 sequence (P08913 whole entry): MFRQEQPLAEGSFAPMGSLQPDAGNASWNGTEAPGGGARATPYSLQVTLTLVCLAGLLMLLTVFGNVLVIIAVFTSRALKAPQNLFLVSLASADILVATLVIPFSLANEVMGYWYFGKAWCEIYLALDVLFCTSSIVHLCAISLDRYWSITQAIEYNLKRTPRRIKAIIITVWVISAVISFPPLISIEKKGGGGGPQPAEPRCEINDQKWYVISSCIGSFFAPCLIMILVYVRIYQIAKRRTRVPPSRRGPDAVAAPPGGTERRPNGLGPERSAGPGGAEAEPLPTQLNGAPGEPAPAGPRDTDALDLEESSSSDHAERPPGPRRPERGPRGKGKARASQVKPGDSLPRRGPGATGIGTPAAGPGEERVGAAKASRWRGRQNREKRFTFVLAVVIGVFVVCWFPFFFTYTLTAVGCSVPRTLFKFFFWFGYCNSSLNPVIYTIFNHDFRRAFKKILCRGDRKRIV

[5] = molecular target: Growth hormone secretagogue receptor type 1 (Rattus norvegicus) (UniProt O08725); test: Agonist activity at rat GHSR expressed in CHO cells assessed as increase in ghrelin-induced [3H]IP accumulation at 10 uM after 1 hr by scintillation counting relative to ghrelin; type: functional, cell-based
Summary of the method: (§1)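 CHO cells stably expressing human or rat GHSR labelled 12 h with 3H-inositol (1 µCi/mL in DMEM), then exposed to ghrelin or compound at 37 °C for 1.0 h. Lysis with 20 mM formic acid, 4 °C, 4 h. Extract taken onto SPA beads, 12 h in the dark, then radioactivity counted. IP accumulation expressed as % of maximal ghrelin response at 10, 1.0 and 0.1 µM.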

D(3) dopamine receptor = D(3) dopamine receptor (Homo sapiens, UniProt P35462); test: Inhibition of dopamine D3 receptor
[6] = molecular target: T2, Growth hormone secretagogue receptor type 1 (Homo sapiens, UniProt Q92847); test: Agonist activity at human GHSR expressed in CHO cells assessed as increase in ghrelin-induced [3H]IP accumulation at 10 uM after 1 hr by scintillation counting relative to ghrelin; type: functional, cell-based; summary of the method: as §1
[7] = molecular target: T2, Growth hormone secretagogue receptor type 1; test: Antagonist activity at human GHSR expressed in CHOK1 cells assessed as inhibition of ghrelin-induced intracellular calcium flux by aequorin flash luminescence assay; type: functional, cell-based, CHO-K1
Summary of the method: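 Aequorin flash luminescence in CHO-K1 cells stably co-expressing human ghrelin receptor and aequorin. […] IC50 values are means of three determinations.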

[8] = molecular target: Sodium-dependent dopamine transporter (Homo sapiens, UniProt Q01959); test: Inhibition of DAT
[9] = molecular target: Sodium-dependent noradrenaline transporter (Homo sapiens, UniProt P23975); test: Inhibition of NET
[10] = molecular target: Muscarinic acetylcholine receptor M3 (Homo sapiens, UniProt P20309); test: Inhibition of muscarinic M3 receptor
Histamine H2 receptor = Histamine H2 receptor (Homo sapiens, UniProt P25021); test: Inhibition of histamine H2 receptor
[11] = molecular target: T3, 5-hydroxytryptamine receptor 2C (Homo sapiens, UniProt P28335); test: Inhibition of 5HT2C (receptor)
T3 sequence (P28335 whole entry): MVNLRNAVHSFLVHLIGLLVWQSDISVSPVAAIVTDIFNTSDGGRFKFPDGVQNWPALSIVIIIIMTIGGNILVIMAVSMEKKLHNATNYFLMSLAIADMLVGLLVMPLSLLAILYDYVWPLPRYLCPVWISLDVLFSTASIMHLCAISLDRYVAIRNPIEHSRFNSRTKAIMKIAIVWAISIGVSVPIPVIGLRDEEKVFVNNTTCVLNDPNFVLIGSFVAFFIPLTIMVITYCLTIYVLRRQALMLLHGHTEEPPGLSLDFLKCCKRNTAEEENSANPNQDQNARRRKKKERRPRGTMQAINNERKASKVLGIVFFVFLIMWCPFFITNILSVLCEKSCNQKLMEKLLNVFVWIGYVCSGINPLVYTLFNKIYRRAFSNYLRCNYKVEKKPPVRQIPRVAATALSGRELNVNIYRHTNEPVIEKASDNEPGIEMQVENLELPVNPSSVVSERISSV

[12] = Induction of growth hormone release from Sprague-Dawley rat pituitary cells at 1 uM after 20 mins by RIA assay relative to ghrelin; type: functional, Pituitary gland cell
Summary of the method: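 Pituitary cells from 6–8-week-old male SD rats plated on poly-D-lysine and cultured 3 days at 37 °C. Washed with DMEM assay buffer (20 mM Hepes, 0.3% BSA) and held 5 min at 37 °C. Treated with rat ghrelin or compound for 20 min, then GH release measured as % of maximal ghrelin response. Means of three determinations.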

D(2) dopamine receptor = D(2) dopamine receptor (Homo sapiens, UniProt P14416); test: Inhibition of dopamine D2 receptor
Mu-type opioid receptor = Mu-type opioid receptor (Homo sapiens, UniProt P35372); test: Inhibition of mu opioid receptor
[13] = Ratio of brain AUC to plasma AUC in FVB mouse; type: ADME, cell-free; details: brain and plasma
[14] = Fraction unbound in rat plasma; type: ADME, cell-free
[15] = Mean residence time in mouse at 0.5 mg/kg, iv; type: ADME, organism-based; set-up: dose 0.5 mg/kg, route intravenous; details: in vivo
Summary of the method: (§2)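 Mice dosed intravenously at 0.5 mg/kg. Clearance, MRT and Vdss derived from plasma pharmacokinetics.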

[16] = Metabolic stability in rat liver microsomes assessed as compound remaining at 1 uM after 30 mins; type: ADME, Microsome; details: read-out: Stability
Summary of the method: (§3)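 Compound incubated at 1.0 µM initial concentration with rat or human liver microsomes for 30 min. Percentage of compound remaining determined.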

[17] = Ratio of brain AUC to plasma AUC in mdr1a knockout mouse; type: ADME, cell-free; details: brain and plasma
[18] = Metabolic stability in human liver microsomes assessed as compound remaining at 1 uM after 30 mins; type: ADME, Microsome; details: read-out: Stability; summary of the method: as §3
[19] = Inhibition of rat ghrelin-stimulated growth hormone release from Sprague-Dawley rat pituitary cells pretreated for 10 mins before rat ghrelin challenge measured after 20 mins by RIA assay; type: functional, cell-based; details: Pituitary gland cell
Summary of the method: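 Primary pituitary cells from 6–8-week-old male SD rats cultured 3 days at 37 °C, then washed in DMEM/20 mM Hepes/0.3% BSA buffer. Compound pretreatment for 10 min, then co-incubation with rat ghrelin (0.2 µM) plus compound for another 20 min. GH release measured and IC50 derived. Means of three determinations.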

[20] = Clearance in mouse at 0.5 mg/kg, iv; type: ADME, organism-based; set-up: dose 0.5 mg/kg, route intravenous; details: in vivo; summary of the method: as §2
[21] = Volume of distribution at steady state in mouse at 0.5 mg/kg, iv; type: ADME, organism-based; set-up: dose 0.5 mg/kg, route intravenous; details: in vivo, read-out: Vdss; summary of the method: as §2
MDCK = test: Ratio of apparent permeability from basolateral to apical over apical to basolateral side of MDCK cells expressing human MDR1; details: dog
[22] = Fraction unbound in mouse plasma; type: ADME, cell-free
[23] = molecular target: Growth hormone secretagogue receptor type 1 (Rattus norvegicus) (UniProt O08725); test: (§4) Inhibition of rat GHSR expressed in CHOK1 cells assessed as inhibition of ghrelin-induced intracellular calcium flux by aequorin flash luminescence assay; type: functional, cell-based; details: CHO-K1
[24] = molecular target: Growth hormone secretagogue receptor type 1 (Rattus norvegicus) (UniProt O08725); test: Agonist activity at rat GHSR expressed in CHO cells assessed as increase in ghrelin-induced [3H]IP accumulation at 1 uM after 1 hr by scintillation counting relative to ghrelin; type: functional, cell-based; summary of the method: as §1
[25] = molecular target: T2, Growth hormone secretagogue receptor type 1; test: Agonist activity at human GHSR expressed in CHO cells assessed as increase in ghrelin-induced [3H]IP accumulation at 1 uM after 1 hr by scintillation counting relative to ghrelin; type: functional, cell-based; summary of the method: as §1
[26] = Mean residence time in rat at 2 mg/kg, iv; type: ADME, organism-based; set-up: dose 2 mg/kg, route intravenous; details: in vivo
Summary of the method: (§5)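 Rats dosed iv at 2.0 mg/kg for clearance, MRT and Vdss. Oral dosing at 0.5 mg/kg for bioavailability (F).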

[27] = molecular target: Voltage-gated inwardly rectifying potassium channel KCNH2 (Homo sapiens, UniProt Q12809); test: Inhibition of human ERG
[28] = molecular target: Growth hormone secretagogue receptor type 1 (Rattus norvegicus) (UniProt O08725); test: Agonist activity at rat GHSR expressed in CHO cells assessed as increase in ghrelin-induced [3H]IP accumulation at 0.1 uM after 1 hr by scintillation counting relative to ghrelin; type: functional, cell-based; summary of the method: as §1
[29] = Clearance in rat at 2 mg/kg, iv; type: ADME, organism-based; set-up: dose 2 mg/kg, route intravenous; details: in vivo; summary of the method: as §5
[30] = Volume of distribution at steady state in rat at 2 mg/kg, iv; type: ADME, organism-based; set-up: dose 2 mg/kg, route intravenous; details: in vivo, read-out: Vdss
[31] = Inhibition of cytochrome P450; type: ADME
[32] = molecular target: T2, Growth hormone secretagogue receptor type 1; test: Agonist activity at human GHSR expressed in CHO cells assessed as increase in ghrelin-induced [3H]IP accumulation at 0.1 uM after 1 hr by scintillation counting relative to ghrelin; type: functional, cell-based; summary of the method: as §1
[33] = Oral bioavailability in rat at 0.5 mg/kg; type: ADME, organism-based; details: in vivo; summary of the method: as §5
[34] = molecular target: Growth hormone secretagogue receptor type 1 (Rattus norvegicus, UniProt O08725); test: as §4; type: functional, cell-based, CHO-K1

Chain of D(3) dopamine receptor (P35462 whole entry): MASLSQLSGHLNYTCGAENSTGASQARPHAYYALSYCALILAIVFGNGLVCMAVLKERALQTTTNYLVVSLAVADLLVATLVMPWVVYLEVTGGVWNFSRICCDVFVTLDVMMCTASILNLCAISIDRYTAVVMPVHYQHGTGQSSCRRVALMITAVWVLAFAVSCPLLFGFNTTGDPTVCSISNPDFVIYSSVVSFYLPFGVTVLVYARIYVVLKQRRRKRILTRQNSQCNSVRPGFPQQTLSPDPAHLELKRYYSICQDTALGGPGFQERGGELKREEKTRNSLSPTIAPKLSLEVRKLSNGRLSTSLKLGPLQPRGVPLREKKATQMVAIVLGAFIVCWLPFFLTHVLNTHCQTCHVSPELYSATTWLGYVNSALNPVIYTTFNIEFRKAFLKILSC
T2 sequence (Q92847 whole entry): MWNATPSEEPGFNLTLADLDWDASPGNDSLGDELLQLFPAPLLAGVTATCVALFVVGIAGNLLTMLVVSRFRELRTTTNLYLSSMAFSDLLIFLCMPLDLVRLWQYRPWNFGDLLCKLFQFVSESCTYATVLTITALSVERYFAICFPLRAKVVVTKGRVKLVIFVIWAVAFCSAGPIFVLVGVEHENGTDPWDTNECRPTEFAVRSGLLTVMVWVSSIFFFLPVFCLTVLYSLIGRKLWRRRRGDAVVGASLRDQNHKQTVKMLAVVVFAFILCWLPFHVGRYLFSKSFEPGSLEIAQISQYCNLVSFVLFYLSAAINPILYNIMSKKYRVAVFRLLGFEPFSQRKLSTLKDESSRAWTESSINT
Chain of Muscarinic acetylcholine receptor M3 (P20309 whole entry): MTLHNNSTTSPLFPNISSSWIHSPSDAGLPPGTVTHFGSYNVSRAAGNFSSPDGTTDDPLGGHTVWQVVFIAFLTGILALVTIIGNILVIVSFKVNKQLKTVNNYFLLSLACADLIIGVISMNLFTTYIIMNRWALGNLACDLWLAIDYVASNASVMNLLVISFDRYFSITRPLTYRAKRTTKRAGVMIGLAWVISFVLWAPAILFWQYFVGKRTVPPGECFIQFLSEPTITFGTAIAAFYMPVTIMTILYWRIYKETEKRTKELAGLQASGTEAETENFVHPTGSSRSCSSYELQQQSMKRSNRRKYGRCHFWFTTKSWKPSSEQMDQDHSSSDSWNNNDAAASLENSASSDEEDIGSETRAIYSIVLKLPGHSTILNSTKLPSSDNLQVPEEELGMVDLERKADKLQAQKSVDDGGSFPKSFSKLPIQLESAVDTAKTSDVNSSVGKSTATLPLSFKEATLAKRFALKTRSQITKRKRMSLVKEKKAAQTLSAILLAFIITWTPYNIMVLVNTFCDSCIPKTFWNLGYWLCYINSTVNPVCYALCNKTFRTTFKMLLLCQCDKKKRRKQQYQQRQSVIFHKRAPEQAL
Chain of 5-hydroxytryptamine receptor 2A (P28223 whole entry): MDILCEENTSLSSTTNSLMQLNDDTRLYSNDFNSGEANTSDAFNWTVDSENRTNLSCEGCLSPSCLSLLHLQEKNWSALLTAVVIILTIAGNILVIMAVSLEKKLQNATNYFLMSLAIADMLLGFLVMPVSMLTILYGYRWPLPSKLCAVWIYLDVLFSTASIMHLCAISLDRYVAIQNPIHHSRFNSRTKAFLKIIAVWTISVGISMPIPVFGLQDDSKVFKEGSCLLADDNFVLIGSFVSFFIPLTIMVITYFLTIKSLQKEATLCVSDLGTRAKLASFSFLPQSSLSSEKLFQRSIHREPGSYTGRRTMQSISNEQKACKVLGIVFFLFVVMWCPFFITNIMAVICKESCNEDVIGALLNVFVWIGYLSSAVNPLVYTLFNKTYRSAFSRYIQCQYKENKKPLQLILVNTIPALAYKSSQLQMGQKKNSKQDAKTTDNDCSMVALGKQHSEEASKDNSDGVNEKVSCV
Chain of Sodium-dependent dopamine transporter (Q01959 whole entry): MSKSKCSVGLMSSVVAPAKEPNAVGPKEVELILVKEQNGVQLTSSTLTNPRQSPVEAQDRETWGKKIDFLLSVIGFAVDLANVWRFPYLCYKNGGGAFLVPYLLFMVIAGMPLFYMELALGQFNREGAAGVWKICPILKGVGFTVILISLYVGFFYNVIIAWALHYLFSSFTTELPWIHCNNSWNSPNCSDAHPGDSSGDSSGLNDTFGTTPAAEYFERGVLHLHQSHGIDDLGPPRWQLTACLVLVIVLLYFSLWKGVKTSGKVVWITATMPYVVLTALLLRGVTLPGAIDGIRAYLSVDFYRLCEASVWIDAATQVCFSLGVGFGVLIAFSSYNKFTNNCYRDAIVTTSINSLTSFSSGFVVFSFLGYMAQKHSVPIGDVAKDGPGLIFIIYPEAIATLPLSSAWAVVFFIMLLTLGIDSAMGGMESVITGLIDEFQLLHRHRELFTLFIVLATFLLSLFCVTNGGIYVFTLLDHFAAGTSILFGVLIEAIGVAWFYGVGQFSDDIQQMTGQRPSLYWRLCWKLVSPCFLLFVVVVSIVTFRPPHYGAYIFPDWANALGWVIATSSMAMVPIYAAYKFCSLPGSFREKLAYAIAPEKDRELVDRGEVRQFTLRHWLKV
Chain of D(2) dopamine receptor (P14416 whole entry): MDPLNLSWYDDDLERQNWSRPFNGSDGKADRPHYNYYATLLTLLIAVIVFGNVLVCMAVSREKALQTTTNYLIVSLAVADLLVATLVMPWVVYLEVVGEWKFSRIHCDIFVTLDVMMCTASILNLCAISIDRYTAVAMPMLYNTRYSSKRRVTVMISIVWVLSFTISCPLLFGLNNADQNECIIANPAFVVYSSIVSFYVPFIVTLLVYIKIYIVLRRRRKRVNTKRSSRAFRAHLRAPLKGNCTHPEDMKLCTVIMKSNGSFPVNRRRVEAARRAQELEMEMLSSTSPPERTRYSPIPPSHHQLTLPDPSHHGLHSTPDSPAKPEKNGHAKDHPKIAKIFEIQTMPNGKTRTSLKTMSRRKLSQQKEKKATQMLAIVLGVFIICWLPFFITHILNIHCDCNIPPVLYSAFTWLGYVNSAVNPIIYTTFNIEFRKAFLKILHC
Chain of Sodium-dependent noradrenaline transporter (P23975 whole entry): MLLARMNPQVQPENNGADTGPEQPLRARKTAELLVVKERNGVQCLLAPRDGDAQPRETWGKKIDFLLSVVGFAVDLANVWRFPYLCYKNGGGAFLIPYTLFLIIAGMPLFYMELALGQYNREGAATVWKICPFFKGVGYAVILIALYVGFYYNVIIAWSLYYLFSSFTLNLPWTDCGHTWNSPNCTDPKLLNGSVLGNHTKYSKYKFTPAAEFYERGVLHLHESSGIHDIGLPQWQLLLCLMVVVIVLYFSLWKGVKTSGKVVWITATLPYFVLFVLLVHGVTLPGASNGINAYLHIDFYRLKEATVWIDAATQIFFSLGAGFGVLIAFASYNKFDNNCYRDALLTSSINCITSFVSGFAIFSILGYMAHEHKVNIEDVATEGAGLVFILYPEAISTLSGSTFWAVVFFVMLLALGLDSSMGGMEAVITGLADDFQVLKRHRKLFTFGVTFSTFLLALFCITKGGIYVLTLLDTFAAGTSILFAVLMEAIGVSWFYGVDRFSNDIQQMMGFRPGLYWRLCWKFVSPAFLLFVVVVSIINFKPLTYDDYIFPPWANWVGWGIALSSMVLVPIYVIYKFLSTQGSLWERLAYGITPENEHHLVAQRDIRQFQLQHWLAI
Chain of Kappa-type opioid receptor (P41145 whole entry): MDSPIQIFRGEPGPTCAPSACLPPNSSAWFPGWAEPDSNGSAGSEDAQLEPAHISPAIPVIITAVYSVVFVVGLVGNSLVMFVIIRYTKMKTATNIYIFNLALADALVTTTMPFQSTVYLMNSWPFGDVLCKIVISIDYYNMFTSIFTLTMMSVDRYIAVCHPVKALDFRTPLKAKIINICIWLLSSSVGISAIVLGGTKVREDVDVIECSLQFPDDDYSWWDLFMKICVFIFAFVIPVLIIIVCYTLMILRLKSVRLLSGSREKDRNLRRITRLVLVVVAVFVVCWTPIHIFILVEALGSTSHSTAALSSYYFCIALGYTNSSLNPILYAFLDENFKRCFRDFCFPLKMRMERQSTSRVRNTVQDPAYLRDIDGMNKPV
Chain of Histamine H2 receptor (P25021 whole entry): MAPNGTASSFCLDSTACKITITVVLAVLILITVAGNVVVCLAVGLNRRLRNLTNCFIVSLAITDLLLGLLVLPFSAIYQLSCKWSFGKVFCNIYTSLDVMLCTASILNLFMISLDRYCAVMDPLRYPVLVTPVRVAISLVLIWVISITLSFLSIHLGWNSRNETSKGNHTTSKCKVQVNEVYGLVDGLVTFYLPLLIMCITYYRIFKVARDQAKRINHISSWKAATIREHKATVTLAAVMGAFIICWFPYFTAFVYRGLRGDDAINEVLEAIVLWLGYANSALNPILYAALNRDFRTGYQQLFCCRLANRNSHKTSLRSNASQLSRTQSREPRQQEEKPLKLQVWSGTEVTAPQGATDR
Chain of Sodium-dependent serotonin transporter (P31645 whole entry): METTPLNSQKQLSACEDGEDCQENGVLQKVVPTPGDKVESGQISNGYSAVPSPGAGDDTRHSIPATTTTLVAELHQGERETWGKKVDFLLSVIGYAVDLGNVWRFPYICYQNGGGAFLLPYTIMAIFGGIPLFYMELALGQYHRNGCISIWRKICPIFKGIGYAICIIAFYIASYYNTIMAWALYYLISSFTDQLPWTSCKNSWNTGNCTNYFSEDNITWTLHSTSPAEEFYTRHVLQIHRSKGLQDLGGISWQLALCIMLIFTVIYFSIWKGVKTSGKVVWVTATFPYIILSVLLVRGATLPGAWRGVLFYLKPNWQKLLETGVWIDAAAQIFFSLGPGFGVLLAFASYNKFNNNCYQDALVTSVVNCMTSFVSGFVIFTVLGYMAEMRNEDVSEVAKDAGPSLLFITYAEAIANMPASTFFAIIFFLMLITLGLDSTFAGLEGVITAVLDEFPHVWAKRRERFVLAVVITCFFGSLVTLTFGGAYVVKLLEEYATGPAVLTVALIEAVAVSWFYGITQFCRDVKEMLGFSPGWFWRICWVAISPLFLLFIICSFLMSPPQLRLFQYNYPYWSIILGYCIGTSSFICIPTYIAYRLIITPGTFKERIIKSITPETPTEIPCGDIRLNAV

SMILES | Ki [1] [µM] | Ki [2] [µM] | Ki [3] [µM] | Ki [4] [µM] | Activity [5] [%] | Ki (D(3) dopamine receptor) [µM] | Activity [6] [%] | IC50 [7] [µM] | Ki [8] [µM] | Ki [9] [µM] | Ki [10] [µM] | Ki (Histamine H2 receptor) [µM] | Ki [11] [µM] | Activity [12] [%] | Ki (D(2) dopamine receptor) [µM] | Ki (Mu-type opioid receptor) [µM] | IC50 [23] [µM] | further results
COc1cccc(-c2ccc(C(=O)N3CCN(C(=O)c4ccc5cc[nH]c5c4)[C@@H](C)C3)cc2)c1 | > 10 | > 10 | > 10 | > 10 | 46 | > 10 | 45 | 0.012 | > 10 | > 10 | > 10 | > 10 | > 10 | 40 | > 10 | > 10 | – | –
C[C@H]1CN(C(=O)c2ccc(-c3ccncc3)c(F)c2)CCN1C(=O)c1ccc2cc[nH]c2c1 | – | – | – | – | -16 | – | – | 0.0122 | – | – | – | – | – | – | – | – | 0.0103 | Kp [13]: 0.16; fraction unbound [14]: 0.04; MRT [15]: 0.7 h; remaining at 0.5 h, 1 µM [16]: 78%; Kp [17]: 2.3; remaining at 0.5 h, 1 µM [18]: 87%; IC50 [19]: 0.093 µM; clearance [20]: 32.7 mL/min/kg; Vd [21]: 1.4 L/kg; Ratio (MDCK): 1.7; fraction unbound [22]: 0.04
C[C@H]1CN(C(=O)c2ccc(-c3ccccc3F)cc2)CCN1C(=O)c1ccc2cc[nH]c2c1 | > 10 | > 10 | > 10 | > 10 | 33 | > 10 | 33 | 0.0091 | > 10 | > 10 | > 10 | > 10 | > 10 | 24 | > 10 | > 10 | – | Kp [13]: 0.26; Activity [24]: 42%; Activity [25]: 31%; MRT [26]: 1.9 h; IC50 [27]: > 10 µM; Activity [28]: 41%; clearance [29]: 35 mL/min/kg; Vd [30]: 3.7 L/kg; IC50 [31]: > 10 µM; Activity [32]: 21%; bioavailability [33]: 17%; IC50 [34]: 0.002 µM
C[C@H]1CN(C(=O)c2ccc(-c3ccccc3Cl)cc2)CCN1C(=O)c1ccc2cc[nH]c2c1 | > 10 | > 10 | > 10 | > 10 | 32 | > 10 | 35 | 0.0021 | > 10 | > 10 | > 10 | > 10 | > 10 | 24 | > 10 | > 10 | – | –
C[C@H]1CN(C(=O)c2ccc(-c3ccccc3C(F)(F)F)cc2)CCN1C(=O)c1ccc2cc[nH]c2c1 | > 10 | > 10 | > 10 | > 10 | 28 | > 10 | 24 | 0.0041 | > 10 | > 10 | > 10 | > 10 | > 10 | 21 | > 10 | > 10 | – | –
O=C(c1ccc(-c2ccccc2)cc1)N1CCN(C(=O)c2ccc3cc[nH]c3c2)CC1 | > 10 | > 10 | > 10 | > 10 | 14 | > 10 | 18 | 0.1 | > 10 | > 10 | > 10 | > 10 | > 10 | – | > 10 | > 10 | – | Activity [24]: 14%; Activity [28]: 24%
C[C@H]1CN(C(=O)c2ccc(-c3ccncc3F)c(F)c2)CCN1C(=O)c1ccc2cc[nH]c2c1 | – | – | – | – | -1 | – | – | 0.042 | – | – | – | – | – | – | – | – | 0.045 | –
C[C@H]1CN(C(=O)c2ccc(-c3ccncc3F)cc2)CCN1C(=O)c1ccc2cc[nH]c2c1 | – | – | – | – | -2 | – | – | 0.031 | – | – | – | – | – | – | – | – | 0.049 | –
